Measured values from ChEMBL document CHEMBL1152537, “Special feature of mixed phosphotriester derivatives of cytarabine” (Bioorg Med Chem, 2009).

Tests used:
CCRF-CEM [1] = test: Cytotoxicity against deoxynucleoside analogue-sensitive human CCRF-CEM cells after 3 days by MTT assay; format: functional, cell-based; settings: 72 h
Outline: (§1)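 Suspension lines (CCRF-CEM, L1210) grown in RPMI with 10% FBS, L-glutamine and penicillin/streptomycin, added at 10,000 cells/well directly to media holding graded drug concentrations. After 3 days at 37 °C, MTT (100 µg) was added for 2 h and the formazan dissolved in isopropanol/HCl/water for optical density.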

L1210 [2] = test: Cytotoxicity against deoxycytidine kinase deficient and nucleoside analogue-resistant mouse L1210 10K cells after 3 days by MTT assay; format: functional, cell-based; settings: L1210, 72 h; outline: as §1
MCF7 [3] = test: Cytotoxicity against deoxynucleoside analogue-sensitive human MCF7 cells after 3 days by MTT assay; format: functional, cell-based; settings: MCF7, 72 h
Outline: (§2)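 Adherent lines (Messa in RPMI, MCF7 in DMEM, each with 10% FBS, L-glutamine and penicillin/streptomycin) seeded at 3000 cells/well and left 24 h at 37 °C before drugs were added over a concentration range. After 3 days at 37 °C, MTT (100 µg) was added for 2 h and the formazan dissolved in isopropanol/HCl/water for optical density.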

MCF7 [4] = test: Cytotoxicity against deoxynucleoside analogue-resistant human MCF7 1K cells overexpressing ribonucleotide reductase after 3 days by MTT assay; format: functional, cell-based; settings: MCF7, 72 h; outline: as §2
CCRF-CEM [5] = test: Resistance ratio of IC50 for deoxynucleoside analogue-resistant human CEM/ARAC8C cells to IC50 for deoxynucleoside analogue-sensitive human CCRF-CEM cells; format: functional
Outline: (§3)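 RR is the 3-day MTT IC50 in the resistant line divided by the IC50 in its sensitive parental line. Significance between IC50s and RRs was tested by Student's t-test.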

[6] = Cytotoxicity against nucleoside transporter deficient and deoxynucleoside analogue-resistant human CEM/ARAC8C cells after 3 days by MTT assay; format: functional, cell-based; settings: 72 h
L1210 [7] = test: Resistance ratio of IC50 for deoxynucleoside analogue-resistant mouse L1210 10K cells to IC50 for deoxynucleoside analogue-sensitive mouse L1210 cells; format: functional; outline: as §3
[8] = Cytotoxicity against deoxynucleoside analogue-sensitive human MESSA cells after 3 days by MTT assay; format: functional, cell-based; settings: MES-SA, 72 h; outline: as §2
[9] = Cytotoxicity against deoxycytidine kinase deficient and deoxynucleoside analogue-resistant human MESSA 10K cells after 3 days by MTT assay; format: functional, cell-based; settings: 72 h; outline: as §2
L1210 [10] = test: Cytotoxicity against deoxynucleoside analogue-sensitive mouse L1210 cells after 3 days by MTT assay; format: functional, cell-based; settings: L1210, 72 h; outline: as §1
[11] = Half life in total cell extract of nucleoside analogue-resistant mouse L1210 10K cells by HPLC analysis in presence of snake venom phosphodiesterase; format: ADME, cell-based
[12] = Half life in total cell extract of deoxynucleoside analogue-sensitive mouse L1210 cells by HPLC analysis in presence of snake venom phosphodiesterase; format: ADME, cell-based

Compound `Nc1ccn([C@@H]2O[C@H](CO)[C@@H](O)[C@@H]2O)c(=O)n1` [CYTARABINE] has an IC50 (CCRF-CEM [1]) of 0.001 µM, an IC50 (L1210 [2]) of 103 µM and an IC50 (MCF7 [3]) of 0.004 µM. The IC50 (MCF7 [4]) was 0.04 µM, the “Ratio IC50” value (CCRF-CEM [5]) was 100000 and the IC50 [6] was 100 µM. For the same compound, the “Ratio IC50” value (L1210 [7]) was 257500, the IC50 [8] was 1.7 µM and the IC50 [9] was 6330 µM. For the same compound, the IC50 (L1210 [10]) was 0.0004 µM.
Compound `Cc1cn([C@H]2C[C@H](O)[C@@H](COP(=O)(O)Oc3ccc([N+](=O)[O-])cc3)O2)c(=O)[nH]c1=O` has a half-life [11] of 43 min and a half-life [12] of 43 min.
`Cc1cn([C@@H]2O[C@H](COP(=O)([O-])Oc3ccccc3)[C@@H](N=[N+]=[N-])[C@@H]2O)c(=O)[nH]c1=O.[Na+]` gave a half-life [11] of 53 min and a half-life [12] of 53 min.
In the case of `Nc1ccn([C@@H]2O[C@H](COP(=O)([O-])Oc3ccccc3)[C@@H](O)[C@@H]2O)c(=O)n1.[Na+]`, the half-life [11] is reported as 276 min and the half-life [12] is reported as 276 min.
